Source: ChEMBL document CHEMBL1151765, “Rational design of substituted diarylureas: a scaffold for binding to G-quadruplex motifs” (J Med Chem, 2008)
Calls of active or inactive are those of the source. No cut-off for these calls is given here.

Legend:
[1] = Stabilization of d[(TA)2GC(TA)2T6(TA)2]GC(TA)2 sequence of duplex DNA assessed as change in melting temperature at 1 uM by FRET assay
Procedure, shortened: (§1)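 Dual-labelled FAM/TAMRA oligos at 400nM in 60mM KCl potassium cacodylate buffer, pH 7.4, heated to 85 °C for 10 min, then cooled. Ligand added to 1µM; buffer alone as negative control. Excitation 450–495nm, emission read at 515–545nm every 0.5 °C from 30–100 °C. ΔTm is ligand Tm minus control Tm, from four experiments ± maximum sd; c-kit1 curves fitted to sigmoids.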

[2] = Cytotoxicity against human WI38 cells after 96 hrs by SRB assay; type: cell-based; conditions: WI-38, 96 h
[3] = system: MCF7; test: Cytotoxicity against human MCF7 cells after 96 hrs by SRB assay; type: functional, cell-based; conditions: MCF7, 96 h
[4] = system: A549; test: Selectivity ratio of IC50 for human A549 cells to IC50 for human WI38 cells
[5] = Stabilization of d[C3G3CG3CGCGAG3AG4AG2] sequence of c-kit2 G-quadruplex DNA assessed as change in melting temperature at 1 uM by FRET assay; procedure, shortened: as §1
[6] = system: MCF7; test: Selectivity ratio of IC50 for human MCF7 cells to IC50 for human WI38 cells
[7] = system: A549; test: Cytotoxicity against human A549 cells after 96 hrs by SRB assay; type: functional, cell-based; conditions: A549, 96 h
[8] = Stabilization of d[G3(T2AG3)3] sequence of F21T telomeric G-quadruplex DNA assessed as change in melting temperature at 1 uM by FRET assay
Procedure, shortened: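 Dual-labelled oligo (5′-FAM, 3′-TAMRA) at 400nM in FRET buffer (60mM KCl, K cacodylate, pH 7.4), heated to 85 °C for 10 min, cooled to room temperature. Ligand added from DMSO dilution. Excitation 450–495nm, emission 515–545nm, read every 0.5 °C from 30–100 °C. ΔTm from four experiments: averaged ligand Tm minus averaged buffer-control Tm, ± maximum sd.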

[9] = Stabilization of d[AGAG3AG2GCGCTG3AG2AG3GCT] sequence of c-kit1 G-quadruplex DNA assessed as change in melting temperature at 1 uM by FRET assay; procedure, shortened: as §1
[10] = Stabilization of d[G3(T2AG3)3] sequence of F21T telomeric G-quadruplex DNA assessed as change in melting temperature at 1 uM by FRET assay relative to BRACO-19 in presence of calf thymus DNA
Procedure, shortened: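 F21T FRET melting with ligand at 1µM in the presence of calf thymus DNA competitor at increasing bp concentrations. Retained stabilization, from three experiments, normalized to the ligand's ΔTm with no competitor (100%) ± normalized sd.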

O=C(CCCN1CCCC1)Nc1cccc(NC(=O)c2ccc(NC(=O)Nc3ccc(C(=O)Nc4cccc(NC(=O)CCCN5CCCC5)c4)cc3)cc2)c1
change in melting temperature (ΔTm) [1]: 5.5 °C
IC50 [2]: > 25 µM
IC50 [3]: 19.5 µM
Ratio IC50 [4]: 1.3
change in melting temperature (ΔTm) [5]: 6.5 °C
Ratio IC50 [6]: 1.3
IC50 [7]: 19.4 µM
change in melting temperature (ΔTm) [8]: 3.3 °C

O=C(CN1CCCC1)Nc1cc(NC(=O)Nc2cc(NC(=O)CN3CCCC3)cc(C(=O)Nc3ccccc3)c2)cc(C(=O)Nc2ccccc2)c1
IC50 [2]: 13.8 µM
IC50 [3]: 21.9 µM
Ratio IC50 [4]: 0.3
change in melting temperature (ΔTm) [5]: 8.7 °C
change in melting temperature (ΔTm) [9]: 5.3 °C
Ratio IC50 [6]: 0.6
IC50 [7]: > 50 µM
Activity [10]: Active
change in melting temperature (ΔTm) [8]: 13.6 °C

O=C(CN1CCCC1)Nc1ccc(NC(=O)c2ccc(NC(=O)Nc3ccc(C(=O)Nc4ccc(NC(=O)CN5CCCC5)cc4)cc3)cc2)cc1
IC50 [2]: > 25 µM
IC50 [3]: > 25 µM
Ratio IC50 [4]: 1
IC50 [7]: > 25 µM

O=C(CN1CCCC1)Nc1cccc(NC(=O)c2cccc(NC(=O)Nc3cccc(C(=O)Nc4cccc(NC(=O)CN5CCCC5)c4)c3)c2)c1
change in melting temperature (ΔTm) [1]: 0.3 °C
IC50 [2]: 22.8 µM
IC50 [3]: 34.1 µM
Ratio IC50 [4]: 0.5
change in melting temperature (ΔTm) [5]: 10.5 °C
change in melting temperature (ΔTm) [9]: 3.4 °C
IC50 [7]: > 50 µM
Activity [10]: Active
change in melting temperature (ΔTm) [8]: 6.8 °C

O=C(CCN1CCCC1)Nc1cc(NC(=O)Nc2cc(NC(=O)CCN3CCCC3)cc(C(=O)Nc3ccccc3)c2)cc(C(=O)Nc2ccccc2)c1
IC50 [2]: 16.2 µM
IC50 [3]: 32.4 µM
Ratio IC50 [4]: 0.4
change in melting temperature (ΔTm) [5]: 12.9 °C
change in melting temperature (ΔTm) [9]: 4.9 °C
Ratio IC50 [6]: 0.5
IC50 [7]: 41.5 µM
Activity [10]: Active
change in melting temperature (ΔTm) [8]: 13.3 °C

O=C(CCCN1CCCC1)Nc1cccc(NC(=O)c2cccc(NC(=O)Nc3cccc(C(=O)Nc4cccc(NC(=O)CCCN5CCCC5)c4)c3)c2)c1
IC50 [2]: 26.4 µM
IC50 [3]: 49.6 µM
Ratio IC50 [4]: 0.5
change in melting temperature (ΔTm) [5]: 16.3 °C
change in melting temperature (ΔTm) [9]: 7.8 °C
IC50 [7]: > 50 µM
Activity [10]: Active
change in melting temperature (ΔTm) [8]: 13.6 °C

O=C(CCN1CCOCC1)Nc1ccc(NC(=O)c2cccc(NC(=O)Nc3cccc(C(=O)Nc4ccc(NC(=O)CCN5CCOCC5)cc4)c3)c2)cc1
change in melting temperature (ΔTm) [1]: 0.2 °C
IC50 [2]: > 50 µM
IC50 [3]: 40.6 µM
change in melting temperature (ΔTm) [5]: 1.3 °C
IC50 [7]: > 50 µM
change in melting temperature (ΔTm) [8]: 1 °C

O=C(CCN1CCCC1)Nc1cccc(NC(=O)c2cccc(NC(=O)Nc3cccc(C(=O)Nc4cccc(NC(=O)CCN5CCCC5)c4)c3)c2)c1
change in melting temperature (ΔTm) [1]: 2.8 °C
IC50 [2]: 19.5 µM
IC50 [3]: 14.4 µM
Ratio IC50 [4]: 0.4
change in melting temperature (ΔTm) [5]: 15.3 °C
change in melting temperature (ΔTm) [9]: 6.7 °C
IC50 [7]: > 50 µM
Activity [10]: Active
change in melting temperature (ΔTm) [8]: 14.1 °C

CN(C)CCC(=O)Nc1ccc(NC(=O)c2cccc(NC(=O)Nc3cccc(C(=O)Nc4ccc(NC(=O)CCN(C)C)cc4)c3)c2)cc1
change in melting temperature (ΔTm) [1]: 0.1 °C
IC50 [2]: > 50 µM
IC50 [3]: 12.2 µM
Ratio IC50 [4]: 1
change in melting temperature (ΔTm) [5]: 13.6 °C
change in melting temperature (ΔTm) [9]: 2.9 °C
IC50 [7]: > 50 µM
Activity [10]: Active
change in melting temperature (ΔTm) [8]: 12.3 °C

O=C(CCCN1CCCC1)Nc1cc(NC(=O)Nc2cc(NC(=O)CCCN3CCCC3)cc(C(=O)Nc3ccccc3)c2)cc(C(=O)Nc2ccccc2)c1
change in melting temperature (ΔTm) [1]: 0.5 °C
IC50 [2]: 11 µM
IC50 [3]: 24.2 µM
Ratio IC50 [4]: 0.4
change in melting temperature (ΔTm) [5]: 11.7 °C
change in melting temperature (ΔTm) [9]: 6.3 °C
IC50 [7]: 30.6 µM
Activity [10]: Active
change in melting temperature (ΔTm) [8]: 12.3 °C
